Reference: PMC11208914 (Biochemistry and Biophysics Reports, 2024)
“Also recorded” adds a separate entry of the source. Read-outs that look alike come from different tables or passages of the source.

Key:
[1] = system: ZIKV PF13; type: cell-based, Zika virus; details: FACS; for reduction in infection: virus treated before infection of HMC3 cells
Method in brief: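 HMC3 cells were seeded at 4.10^4 cells/well the day before. ZIKV PF13 (MOI 1.5) was preincubated with ½ dilutions of peptide (50 to 3 μg/ml) for 1 h at 37 °C, then added to cells for 1.5 h at 37 °C before medium replacement; duplicates. Trypsinized cells were fixed and permeabilized (30 min, 4 °C), stained with 4G2 anti-envelope antibody (1/500) and Alexa488 secondary (1/1000), then analysed by flow cytometry.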

[2] = system: HeLa cells; experiment: CellTiter-Glo cell viability test, HeLa cells; type: cell-based
Method in brief: (§1)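 HMC3 or HeLa cells were grown in DMEM with L-glutamine, 10 % FCS and 1 % penicillin/streptomycin, then seeded at 10^4 cells/well. Peptide in ½ dilutions (100 to 1.5 μg/ml) was added for 2 h at 37 °C and 5 % CO2. Medium was then replaced with DMEM/10 % FCS for 24 h, with untreated cells as control. ATP was read by CellTiter-Glo luminescence, in triplicate.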

[3] = system: HMC3 cells; experiment: CellTiter-Glo cell viability test, HMC3 cells; type: cell-based; details: Fig. 2; for cytotoxic effect on HMC3 cells at 100 μg/ml: about 100 μg/ml
Method in brief: as §1

Sequence: ALWKTLLKKVLKAAAKAALKAVLVGANA [K4K20S4]
- reduction in infection ([1]; 3 μg/ml): Approximately 90%
- viability of HeLa cells at 100 μg/ml [2]: approximately 1%
- concentration at which the peptide exhibits cytotoxicity to HeLa cells ([2]; Fig. 3): around 25 μg/ml
- concentration at which the peptide remained non-toxic to HMC3 cells [3]: about 12.5 μg/ml
- cytotoxic effect on HMC3 cells at 100 μg/ml [3]: exhibited cytotoxicity

Sequence: ALWKTLLKKVLKAAAKAALKAVLVGAKA [K4K20K27S4]
- reduction in infection ([1]; 6.25 μg/ml): Approximately 90%
- viability of HeLa cells at 100 μg/ml [2]: 18%
- concentration at which the peptide exhibits cytotoxicity to HeLa cells ([2]; Fig. 3): 50 µg/mL
- concentration at which the peptide remained non-toxic to HMC3 cells [3]: about 12.5 μg/ml
- cytotoxic effect on HMC3 cells at 100 μg/ml [3]: exhibited cytotoxicity

Sequence: GLKKKIKEVGKEAAKAAAKAAGKAALGAVSEAV [K3K4B2]
- effect on ZIKV PF13 infection ([1]; non-cytotoxic concentrations 50 to 3 μg/ml, HMC3 cells): increased the infection
- cytotoxicity to HeLa cells ([2]; even at high concentrations, Fig. 3): non-cytotoxic; also recorded: did not exhibit any toxic effects
- cytotoxic effect on HMC3 cells at 100 μg/ml [3]: no cytotoxic effects
